3 substances from publication PMC3075368 (Journal of molecular and cellular cardiology, 2011) can be followed below.

The subject of data set [1] is heart function in rats after ischemia/reperfusion injury. The conditions noted are these: rat, in vivo.
Another data set concerns the target T1, alpha-B crystalline (Homo sapiens, UniProt P02511).
T1 sequence (P02511 1-175): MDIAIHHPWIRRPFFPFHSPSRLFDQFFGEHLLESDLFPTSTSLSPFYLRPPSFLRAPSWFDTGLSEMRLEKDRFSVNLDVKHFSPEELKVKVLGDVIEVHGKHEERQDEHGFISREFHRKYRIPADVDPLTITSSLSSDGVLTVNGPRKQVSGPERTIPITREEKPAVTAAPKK
Nature of the data set: Surface Plasmon Resonance assay. The conditions noted are these: biotinylated peptide on streptavidin coated chips, Biacore 2000. Format: binding. (In general: In SPR one partner is held on a chip, and binding of the other changes the refractive index at the surface.)

The test system of data set [2] is heart function in rats after ischemia/reperfusion injury.
A further data set deals with ischemic left ventricle. The data set is described as follows: Western analysis of post-ischemic cardiac tissue with anti-mCherry antibody. The data set is classed as in vivo, mouse. The conditions noted are these: versus negative controls. Put shortly: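 Mice had 15 min ischemia then 5 min reperfusion. Recombinant Sumo-mCherry–test peptide (Ni-NTA plus size-exclusion purified; 10 mg/mL PBS stock) was given 1 mg i.v. Controls were unconjugated Sumo-mCherry, linear or scrambled peptide fusions, and PBS. After 5 min circulation, ischemic LV, non-ischemic LV and RV were snap frozen, RIPA-homogenized, sonicated and centrifuged, then blotted with rabbit anti-RFP. Three blinded sets, 5 mice each.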

[3] abbreviates: echocardiography, 24 hours after administration, n=4, mean ± SEM.
Where [4] appears, read: hemodynamic measurement, 24 hours after administration, n=4, mean ± SEM.

Like-named read-outs stand apart in the source and are kept apart here. Bridge positions count the residues as written; N and C are the ends. Ends that are not written are not given here.

With “CSKTALSMC (disulfide 1-9 (inferred)) [scrambled peptide]”, in data set [1], the “% Fractional shortening” value is recorded as 43.20±3.22%, the Anterior wall thickness came to 2.08±0.08 mm, the Cardiac index was 20.96±4.48 ml/min per 100 g and the Cardiac output came to 44530 ± 7633 µL/min. Besides, in data set [1], the Ejection fraction is 27.89±3.01%, the End-diastolic dimension amounted to 5.16±0.23 mm, the End-diastolic pressure was determined as 3.08±0.22 mmHg and the End-diastolic volume turned out to be 362.72 ± 14.82 µL. In data set [1], this substance displayed an End-systolic dimension of 2.93±0.18 mm, an End-systolic pressure of 120.1±3.48 mmHg, an End-systolic volume of 260.91 ± 10.99 µL and a Heart rate of 430.75±20.59 beats/min. In data set [1], the LVM/BW worked out at 2.94±0.32, the Left ventricle mass came out at 646 ± 55.48 g, the Posterior wall thickness came out at 1.83±0.06 mm and the Stroke volume was 101.81 ± 13.74 µL.
With CSTSMLKAC (disulfide 1-9 (inferred)), the “interaction with alpha-B crystalline” value at alpha-B crystalline was “a significant interaction between CSTSMLKAC and alpha-B crystalline was not demonstrated”. In data set [2] (24 hours after administration, n=4, mean ± SEM), the Body weight was determined as 260.25 ± 13.14 g. Further, the “impairment in LV contractile function” value in data set [2] (24 hours after systemic administration, versus scrambled peptide and PBS, n=4 each) was “did not induce any significant impairment”. Also, in data set [2] (setting [3]), the “% Fractional shortening” value is recorded as 54.05±6.72%, the Anterior wall thickness is on record as 2.00±0.04 mm, the End-diastolic dimension is given as 5.33±0.36 mm and the End-systolic dimension was 2.49±0.51 mm. The same substance yielded a Posterior wall thickness in data set [2] (setting [3]) of 1.73±0.10 mm. Also, in data set [2] (setting [4]), the Cardiac index came out at 19.87±2.54 ml/min per 100 g, the Cardiac output worked out at 51430 ± 6708 µL/min, the Ejection fraction worked out at 28.44±2.09% and the End-diastolic pressure is 3.96±0.67 mmHg. In data set [2] (setting [4]), this substance yielded an End-diastolic volume of 393.56 ± 25.62 µL, an End-systolic pressure of 119±3.16 mmHg, an End-systolic volume of 280.76 ± 15.91 µL and a Stroke volume of 112.82 ± 13.61 µL.
Turning to Sumo-mCherry-CSTSMLKAC, in the data set with ischemic left ventricle, the “homing of the protein to post-ischemic cardiac tissue” value is on record as “clear homing”.
